The values below come from PubChem BioAssay AID2727 (Broad Institute, 2010).

The other results are listed elsewhere or left out. Calls of active or inactive are those of the source.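 How the source made its calls: active means inhibition above about 80% in every replicate, not just on average (limit read from the data); inconclusive means at least half of replicates past the limit, but not all; inactive means fewer than half of replicates past the limit.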

This assay can be described thus: luminescence decrease in constitutive quorum sensing strain – strain BB721, luminescence readout, counter-screen for LuxS inhibitor project, confirmation (AID 2727). To be noted: Vibrio harveyi BB721 luminescence, 9 h; at 7.5 µM; active compounds read high. The gist of the method: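 Material: Vibrio harveyi BB721, quorum sensing constitutively active; times: 9 h, 30 °C; compound: 45 nL per well from 10 mM compound stock; read-out basis: luminescence reduction; medium: AB (autoinducer bioassay) growth medium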
Turning to `O=C(c1cc(-c2cccc(O)c2)on1)N1CCc2ccccc2C1`, the inhibition (usually the drop in the measured response relative to a control, in per cent) is 93.6% (active).
As to `O=C(/C=C/c1ccc2c(c1)OCO2)NCc1ccc(F)cc1`, the inhibition was 94% (active).
The value for `Cc1cc(CN(C)C(=O)c2cc(COc3ccc(C)c(C)c3)on2)n[nH]1` was 96% (active); that for `O=C(COc1ncnc2ccccc12)NC(=O)NCc1ccccc1` was 95.7% (active).
The value for `COC(=O)C1CCN(C(=O)c2ccc3oc(Cc4ccc(Cl)cc4)nc3c2)CC1` was 95.6% (active).
The value for `Cc1ccc(NS(=O)(=O)c2ccc3c(c2)NC(=O)CO3)cc1` was 92% (active).
Take `Cc1nn(CC(=O)Nc2ccc(F)cc2)c(=O)c2ccccc12`: the inhibition is 98.5% (active).
As to `N/C(=N\OC(=O)CCc1ccccc1)c1cccnc1`, the inhibition was 91.1% (active).
In the case of `Cc1ccc(NC(=O)C2CC2c2ccccc2)cc1` (stereo not drawn), the inhibition is 94.8% (active).
The value for `O=C(Cn1cnc2ccccc2c1=O)Nc1cccc(S(=O)(=O)N2CCCCC2)c1` was 85.6% (active); that for `COc1ccc(/C(N)=N/OC(=O)Cc2ccccc2)cc1` was 93.6% (active).
The value for `CC(=O)c1cccc(OCc2cc(C(=O)NC(C)Cc3cccnc3)no2)c1` (stereo not drawn) was 92.4% (active); that for `CC(CNc1ccc([N+](=O)[O-])cc1)NC(=O)c1ccccc1Br` (stereo not drawn) was -4.57% (inactive).
For `O=C(/C=C/c1ccc2c(c1)OCCO2)c1ccc(O)cc1` the value was 93.3% (active); for `CN(Cc1cnccn1)C(=O)c1cc(COc2cccc(C(F)(F)F)c2)on1`, 96% (active); for `Cc1ccc(Cc2nc(-c3cccc(C)c3)no2)cc1`, 92.5% (active).
In the case of `O=C(COC(=O)C1CCCCC1)Nc1ccc([N+](=O)[O-])cc1`, the inhibition was 93.7% (active).
The value for `CC(C)(C)c1ccc(OC2=CS(=O)(=O)c3ccccc32)cc1` was 92.5% (active).
For `COc1cccc(NC(=O)NCc2ccc(F)cc2)c1` the value was 94.6% (active); for `Cc1ccsc1C(=O)OCC(=O)c1cc2ccccc2o1`, 95.1% (active).
For `Cc1ccc(Oc2cnn(-c3ccccc3)c(=O)c2Br)cc1` the value was 99.2% (active); for `Cc1ccccc1NC(=O)CCOc1ccccc1`, 90.7% (active).
For `O=C(Nc1ccc(F)c(Cl)c1)C1CCN(S(=O)(=O)c2cccnc2)CC1`, the inhibition was 97.7% (active).
The value for `Cc1cc(C(=O)OCC(=O)Nc2ccc(F)c(F)c2)c(C)o1` was 97.5% (active); that for `Cc1cccc(CSc2ccc(-c3cccs3)nn2)c1` was 94.7% (active); that for `Cc1ccccc1C(=O)Nc1ccc(N2CCCCCC2)cc1` was 91.4% (active).
For the compound `O=C(CCC(=O)c1cccs1)Nc1nc2ccccc2s1`, the inhibition was 97.5% (active).
As for `COC(=O)c1ccc(SCc2ccccc2)nc1`, the inhibition was 96.4% (active).
Turning to `O=C1COc2ccc(S(=O)(=O)Nc3ccc(OC(F)(F)F)cc3)cc2N1`, the inhibition was 96.7% (active).
For the compound `CCOc1ccc(/C=N/NC(N)=S)cc1`, the inhibition was 92.7% (active).
Take `O=S(=O)(Nc1cccc(Oc2ccc(Cl)cc2)n1)c1ccc(F)cc1`: the inhibition is 99.6% (active).
As to `CCOC(=O)c1nn(-c2cccc(C)c2)cc1C(=O)c1ccccc1`, the inhibition is 87.7% (active).
For `S=C(NCc1ccc(Cl)cc1)NC1CCCCC1` the value was 94.1% (active).
